Key:
Type in all cases: functional, cell-based
DU-145 = assay: Cytotoxicity against human DU145 cells after 72 hrs by SRB assay
Outline: (§1)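 Cells seeded at 3–5 × 10^3 per well in RPMI-1640 with 10% FBS containing graded sample concentrations, exposed 72 h. Attached cells fixed with cold 50% trichloroacetic acid 30 min, stained with 0.04% SRB 30 min, bound dye dissolved in 10 mM Tris-base, absorbance read at 515 nm. Triplicate experiments; IC50 reported. KBvin is a vincristine-selected MDR KB subline.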

[1] = Cytotoxicity against human KBVIN cells after 72 hrs by SRB assay; outline: as §1
KB = assay: Cytotoxicity against human KB cells after 72 hrs by SRB assay; outline: as §1
A549 = assay: Cytotoxicity against human A549 cells after 72 hrs by SRB assay; outline: as §1

Row | Structure (SMILES) | IC50 (DU-145) [µM] | IC50 ([1]; kbvin) [µM] | IC50 (KB) [µM] | IC50 (A549) [µM] | IC50 ([1]; Homo sapiens, KBVIN, 72 h) [µM]
1 | CCCN(C(=O)C1=CC(C)(C)N([O])C1(C)C)C(C(=O)N[C@@H]1c2cc3c(cc2[C@@H](c2cc(OC)c(OC)c(OC)c2)[C@H]2C(=O)OC[C@@H]21)OCO3)c1ccc(OC)cc1 (some centres undefined) | > 20 | > 20 | > 20 | > 20 | 
2 | CCCN(C(=O)C1=CC(C)(C)N([O])C1(C)C)C1(C(=O)N[C@@H]2c3cc4c(cc3[C@@H](c3cc(OC)c(OC)c(OC)c3)[C@H]3C(=O)OC[C@@H]32)OCO4)CCCCC1 | > 20 | > 20 | > 20 | > 20 | 
3 | CCCC(C(=O)N[C@@H]1c2cc3c(cc2[C@@H](c2cc(OC)c(OC)c(OC)c2)[C@H]2C(=O)OC[C@@H]21)OCO3)N(C(=O)C1=CC(C)(C)N([O])C1(C)C)C(C)(C)C (some centres undefined) | > 20 | > 20 | > 20 | > 20 | 
4 | CCCC(C(=O)N[C@@H]1c2cc3c(cc2[C@@H](c2cc(OC)c(OC)c(OC)c2)[C@H]2C(=O)OC[C@@H]21)OCO3)N(CCC)C(=O)C1=CC(C)(C)N([O])C(C)(C)C1 (some centres undefined) | > 20 | > 20 | > 20 | > 20 | 
5 | CCCC(C(=O)N[C@@H]1c2cc3c(cc2[C@@H](c2cc(OC)c(OC)c(OC)c2)[C@H]2C(=O)OC[C@@H]21)OCO3)N(CCC)C(=O)C1CC(C)(C)N([O])C(C)(C)C1 (some centres undefined) | > 20 | > 20 | > 20 | > 20 | 
6 | COc1cc([C@@H]2c3cc4c(cc3[C@@H](NC(=O)C(C)(C)OC(=O)C3=CC(C)(C)N([O])C3(C)C)[C@H]3COC(=O)[C@H]23)OCO4)cc(OC)c1OC | 2.39 | 2.55 | 2.32 | 2.38 | 
7 | COc1cc([C@@H]2c3cc4c(cc3[C@@H](NC(=O)C(OC(=O)C3=CC(C)(C)N([O])C3(C)C)c3ccccc3)[C@H]3COC(=O)[C@H]23)OCO4)cc(OC)c1OC (some centres undefined) | > 20 | > 20 | > 20 | > 20 | 
8 | CCCC(OC(=O)C1=CC(C)(C)N([O])C1(C)C)C(=O)N[C@@H]1c2cc3c(cc2[C@@H](c2cc(OC)c(OC)c(OC)c2)[C@H]2C(=O)OC[C@@H]21)OCO3 (some centres undefined) | 7.07 | 8.88 | 7.12 | 8.86 | 
9 | COc1cc([C@@H]2c3cc4c(cc3[C@@H](NC(=O)C3(OC(=O)C5=CC(C)(C)N([O])C5(C)C)CCCCC3)[C@H]3COC(=O)[C@H]23)OCO4)cc(OC)c1OC | 8.74 | 13.7 | 9.24 | 9.52 | 
10 | COc1ccc(C(OC(=O)C2=CC(C)(C)N([O])C2(C)C)C(=O)N[C@@H]2c3cc4c(cc3[C@@H](c3cc(OC)c(OC)c(OC)c3)[C@H]3C(=O)OC[C@@H]32)OCO4)cc1 (some centres undefined) | 0.63 | 0.73 | 0.6 | 0.75 | 
11 | COc1cc([C@@H]2c3cc4c(cc3[C@@H](NC(=O)C(Cc3ccccc3)OC(=O)C3=CC(C)(C)N([O])C3(C)C)[C@H]3COC(=O)[C@H]23)OCO4)cc(OC)c1OC (some centres undefined) | 6.82 | 7.71 | 6.53 | 7.68 | 
12 | COc1cc([C@@H]2c3cc4c(cc3[C@@H](NC(=O)C(OC(=O)C3=CC(C)(C)N([O])C3(C)C)c3ccco3)[C@H]3COC(=O)[C@H]23)OCO4)cc(OC)c1OC (some centres undefined) | 6.55 | 7.35 | 7.12 | 7.38 | 
13 | COc1cc([C@@H]2c3cc4c(cc3[C@@H](NC(=O)C(OC(=O)C3=CC(C)(C)N([O])C3(C)C)c3ccc5c(c3)OCO5)[C@H]3COC(=O)[C@H]23)OCO4)cc(OC)c1OC (some centres undefined) | 1.37 | 2.03 | 1.12 | 1.46 | 
14 | CCCC(OC(=O)C1CC(C)(C)N([O])C(C)(C)C1)C(=O)N[C@@H]1c2cc3c(cc2[C@@H](c2cc(OC)c(OC)c(OC)c2)[C@H]2C(=O)OC[C@@H]21)OCO3 (some centres undefined) | 7.13 | 7.96 | 6.58 | 8.82 | 
15 | CCCC(OC(=O)C1=CC(C)(C)N([O])C(C)(C)C1)C(=O)N[C@@H]1c2cc3c(cc2[C@@H](c2cc(OC)c(OC)c(OC)c2)[C@H]2C(=O)OC[C@@H]21)OCO3 (some centres undefined) | 7.27 | 8.35 | 6.88 | 9.05 | 
16 | CCCC(C(=O)N[C@@H]1c2cc3c(cc2[C@@H](c2cc(OC)c(OC)c(OC)c2)[C@H]2C(=O)OC[C@@H]21)OCO3)N(C(=O)C1=CC(C)(C)N([O])C1(C)C)C1CCCCC1 (some centres undefined) | 11 | 8.83 | 9.35 | 8.98 | 
17 | CCCC(C(=O)N[C@@H]1c2cc3c(cc2[C@@H](c2cc(OC)c(OC)c(OC)c2)[C@H]2C(=O)OC[C@@H]21)OCO3)N(C(=O)C1=CC(C)(C)N([O])C1(C)C)c1ccccc1 (some centres undefined) | 9.78 | 7.47 | 8.49 | 8.4 | 
18 | COc1cc([C@@H]2c3cc4c(cc3[C@@H](NC(=O)C(c3ccccc3)N(C(=O)C3CC(C)(C)N([O])C(C)(C)C3)c3ccccc3)[C@H]3COC(=O)[C@H]23)OCO4)cc(OC)c1OC (some centres undefined) | 6.08 | 6.45 | 5.94 | 6.1 | 
19 | CCCN(C(=O)C1=CC(C)(C)N([O])C1(C)C)C(C)(C)C(=O)N[C@@H]1c2cc3c(cc2[C@@H](c2cc(OC)c(OC)c(OC)c2)[C@H]2C(=O)OC[C@@H]21)OCO3 | > 20 | > 20 | > 20 | > 20 | 
20 | CCCN(C(=O)C1=CC(C)(C)N([O])C(C)(C)C1)C(C)(C)C(=O)N[C@@H]1c2cc3c(cc2[C@@H](c2cc(OC)c(OC)c(OC)c2)[C@H]2C(=O)OC[C@@H]21)OCO3 | > 20 | > 20 | > 20 | > 20 | 
21 | CCCC(C(=O)N[C@@H]1c2cc3c(cc2[C@@H](c2cc(OC)c(OC)c(OC)c2)[C@H]2C(=O)OC[C@@H]21)OCO3)N(CCC)C(=O)C1=CC(C)(C)N([O])C1(C)C (some centres undefined) | > 20 | > 20 | > 20 | > 20 | 
22 | CCCN(C(=O)C1=CC(C)(C)N([O])C1(C)C)C(C(=O)N[C@@H]1c2cc3c(cc2[C@@H](c2cc(OC)c(OC)c(OC)c2)[C@H]2C(=O)OC[C@@H]21)OCO3)c1ccccc1 (some centres undefined) | > 20 | > 20 | > 20 | > 20 | 
23 | COc1cc([C@@H]2c3cc4c(cc3[C@@H](O[C@@H]3O[C@@H]5CO[C@@H](C)O[C@H]5[C@H](O)[C@H]3O)[C@H]3COC(=O)[C@H]23)OCO4)cc(OC)c1O [ETOPOSIDE] |  |  |  |  | > 20

From ChEMBL document CHEMBL3120116, “Toward synthesis of third-generation spin-labeled podophyllotoxin derivatives using isocyanide multicomponent reactions” (Eur J Med Chem, 2014)
